Active and inactive are the calls of the source. The rule behind the calls is not given here.
Assays:
Bacillus licheniformis = experiment: Compound was tested for inhibition of Bacillus licheniformis 749/C, class A of beta-Lactamases.; format: functional, organism-based
Citrobacter freundii [1] = experiment: Compound was tested for inhibition of Citrobacter freundii 1928 in combination with Ceftriaxone; format: functional
In short: (§1)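 MICs determined by serial 2-fold dilution in Mueller-Hinton broth with an inoculum of approximately 10⁵ cfu/mL. The test compound was combined with ceftriaxone.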

Enterobacter cloacae [2] = experiment: (§2) Compound was tested for inhibition of Ent. cloacae 908R in combination with Ceftriaxone; format: functional; in short: as §1
Pseudomonas aeruginosa [3] = experiment: Compound was tested for inhibition of Pseudomonas aeruginosa 18SH in combination with Ceftriaxone; format: functional; in short: as §1
[4] = (§3) Compound was tested for inhibition of TEM-3, class A of beta-lactamases.; format: functional, Escherichia coli
[5] = (§4) Compound was tested for inhibition of pTEM-3 from Escherichia coli in combination with Ceftriaxone; format: functional; in short: as §1
[6] = (§5) Compound was tested for inhibition of pTEM-4 from Escherichia coli in combination with Ceftriaxone; format: functional; in short: as §1
[7] = (§6) Compound was tested for inhibition of TEM-1, class A of beta-lactamases.; format: functional, Escherichia coli
Beta-lactamase [8] = target: Beta-lactamase (Escherichia coli K-12, UniProt P00811); experiment: Compound was tested for inhibition of Escherichia coli AmpC, class C of Beta-lactamase
Beta-lactamase [9] = target: Beta-lactamase (Bacillus licheniformis, UniProt P00808); experiment: Compound was tested for inhibition of Bacillus licheniformis 749/C, class A of Beta-lactamase
Beta-lactamase [10] = target: Beta-lactamase (Pseudomonas aeruginosa (strain ATCC 15692 / PAO1 / 1C / PRS 101 / LMG12228), UniProt P24735); experiment: Compound was tested for inhibition of Pseudomonas aeruginosa 18SH, class C of Beta-lactamase
Beta-lactamase [11] = target: Beta-lactamase (Citrobacter freundii, UniProt P05193); experiment: Compound was tested for inhibition of Citrobacter freundii 1928, class C of Beta-lactamase
Enterobacter cloacae [12] = experiment: Compound was tested for inhibition of Ent. cloacae 908R in combination with Ceftriaxone (expressed in MIC).; format: functional, organism-based; in short: as §1
[13] = target: Penicillin-binding protein 4 (Staphylococcus aureus, UniProt P72355); experiment: Compound was tested for inhibition of Penicillin-binding protein 4 from Staphylococcus aureus (Schoch).
[14] = target: T1, Penicillin-binding protein 1B (Escherichia coli K-12, UniProt P02919); experiment: Compound was tested for inhibition of Penicillin-binding protein 1b from Escherichia coli.
T1 sequence (P02919 whole entry): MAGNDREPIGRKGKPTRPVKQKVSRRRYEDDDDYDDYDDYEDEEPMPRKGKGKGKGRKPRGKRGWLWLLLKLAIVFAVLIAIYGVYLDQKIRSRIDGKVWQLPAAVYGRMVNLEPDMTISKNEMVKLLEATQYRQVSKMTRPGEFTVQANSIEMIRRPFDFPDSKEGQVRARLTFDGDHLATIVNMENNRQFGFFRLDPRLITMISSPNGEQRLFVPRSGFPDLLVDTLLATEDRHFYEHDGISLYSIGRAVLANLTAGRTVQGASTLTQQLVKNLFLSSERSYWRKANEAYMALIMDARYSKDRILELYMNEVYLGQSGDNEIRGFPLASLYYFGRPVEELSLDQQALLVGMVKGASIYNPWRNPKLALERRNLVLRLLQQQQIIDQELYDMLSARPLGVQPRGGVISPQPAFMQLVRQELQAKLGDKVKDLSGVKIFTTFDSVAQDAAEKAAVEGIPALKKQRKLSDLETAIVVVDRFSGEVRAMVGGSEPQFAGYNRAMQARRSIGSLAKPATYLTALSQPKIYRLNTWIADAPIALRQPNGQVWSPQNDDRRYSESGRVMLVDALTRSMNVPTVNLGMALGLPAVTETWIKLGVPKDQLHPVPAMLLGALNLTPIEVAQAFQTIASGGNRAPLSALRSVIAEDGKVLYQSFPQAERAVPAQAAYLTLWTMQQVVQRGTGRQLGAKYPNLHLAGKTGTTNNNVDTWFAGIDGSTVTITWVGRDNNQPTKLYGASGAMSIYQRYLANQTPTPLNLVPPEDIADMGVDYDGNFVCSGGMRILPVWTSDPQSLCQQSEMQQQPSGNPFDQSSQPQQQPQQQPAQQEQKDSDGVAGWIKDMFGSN
In short: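 Penicillin binding was assayed on membrane fragments from E. coli W3110 or S. aureus Schoch, using ¹⁴C-labeled benzylpenicillin as the probe. IC₅₀ values are reported in µM.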

[15] = target: Peptidoglycan D,D-transpeptidase MrdA (Escherichia coli K-12, UniProt P0AD65); experiment: Compound was tested for inhibition of Penicillin-binding protein 2 from Escherichia coli.
[16] = Compound was tested for inhibition of Penicillin-binding protein 1 from Staphylococcus aureus (Schoch).
Pseudomonas aeruginosa [17] = experiment: Compound was tested for inhibition of Pseudomonas aeruginosa 18SH in combination with Ceftriaxone (expressed in MIC).; format: functional, organism-based; in short: as §1
[18] = as §6; parameters: species or system Escherichia coli
[19] = as §3; parameters: species or system Escherichia coli
[20] = (§7) Compound was tested for inhibition of pTEM-3 from Escherichia coli in combination with Ceftriaxone (expressed in MIC).; in short: as §1
[21] = (§8) Compound was tested for inhibition of pTEM-4 from Escherichia coli in combination with Ceftriaxone (not active).; in short: as §1
Citrobacter freundii [22] = experiment: Compound was tested for inhibition of Citrobacter freundii 1928 in combination with Ceftriaxone; Not active; format: functional, organism-based; in short: as §1
[23] = Compound was tested for inhibition of Penicillin-binding protein 2x from Streptococcus pneumoniae
In short: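 S. pneumoniae PBP 2x was assayed as recombinant soluble protein. IC₅₀ values are reported in µM.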

Escherichia coli [24] = experiment: as §4; in short: as §1
Escherichia coli [25] = experiment: as §5; in short: as §1
Enterobacter cloacae [26] = experiment: as §2; format: functional, organism-based; in short: as §1
Citrobacter freundii [27] = experiment: (§9) Compound was tested for inhibition of Citrobacter freundii 1928 in combination with Ceftriaxone (expressed in MIC).; format: functional, organism-based
[28] = as §7; format: functional
[29] = as §8; format: functional
Citrobacter freundii [30] = experiment: as §9; format: functional, organism-based; in short: as §1; remark: listed apart in the source
[31] = Compound was tested for inhibition of pTEM-4 from Escherichia coli in combination with Ceftriaxone; NA = Not active; in short: as §1

Chain of Beta-lactamase (Escherichia coli K-12, UniProt P00811) (P00811 whole entry): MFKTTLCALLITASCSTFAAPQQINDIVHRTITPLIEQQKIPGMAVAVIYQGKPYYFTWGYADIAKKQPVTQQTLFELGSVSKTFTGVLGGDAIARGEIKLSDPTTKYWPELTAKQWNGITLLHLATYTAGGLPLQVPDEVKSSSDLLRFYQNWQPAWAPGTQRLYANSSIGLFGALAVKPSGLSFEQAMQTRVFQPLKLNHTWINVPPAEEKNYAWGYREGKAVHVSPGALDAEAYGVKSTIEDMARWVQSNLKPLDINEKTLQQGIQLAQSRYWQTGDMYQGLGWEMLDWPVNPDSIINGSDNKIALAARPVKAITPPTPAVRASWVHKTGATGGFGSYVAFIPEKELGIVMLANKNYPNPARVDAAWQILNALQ
Chain of Beta-lactamase (Citrobacter freundii, UniProt P05193) (P05193 whole entry): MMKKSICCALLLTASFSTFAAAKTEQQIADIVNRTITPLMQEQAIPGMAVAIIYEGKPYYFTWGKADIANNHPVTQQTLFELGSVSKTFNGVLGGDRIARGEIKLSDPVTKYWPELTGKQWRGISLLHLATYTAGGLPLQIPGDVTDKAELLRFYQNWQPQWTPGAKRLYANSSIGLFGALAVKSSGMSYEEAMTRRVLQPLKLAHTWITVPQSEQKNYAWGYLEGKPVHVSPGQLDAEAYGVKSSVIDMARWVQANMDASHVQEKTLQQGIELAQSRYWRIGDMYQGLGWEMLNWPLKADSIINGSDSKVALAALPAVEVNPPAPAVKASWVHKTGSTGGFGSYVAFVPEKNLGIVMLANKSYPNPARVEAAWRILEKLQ
Chain of Beta-lactamase (Pseudomonas aeruginosa (strain ATCC 15692 / PAO1 / 1C / PRS 101 / LMG12228), UniProt P24735) (P24735 whole entry): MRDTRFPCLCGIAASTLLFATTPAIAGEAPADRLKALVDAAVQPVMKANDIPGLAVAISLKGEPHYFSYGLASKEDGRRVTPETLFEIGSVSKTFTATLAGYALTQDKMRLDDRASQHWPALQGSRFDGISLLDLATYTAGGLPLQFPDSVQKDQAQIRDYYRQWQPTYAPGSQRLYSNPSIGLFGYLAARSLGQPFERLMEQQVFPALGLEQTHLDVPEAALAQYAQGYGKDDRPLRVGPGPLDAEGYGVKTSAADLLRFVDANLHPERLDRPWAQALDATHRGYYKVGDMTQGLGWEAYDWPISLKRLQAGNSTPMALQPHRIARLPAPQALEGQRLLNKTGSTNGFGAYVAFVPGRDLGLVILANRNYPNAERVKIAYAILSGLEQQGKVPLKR
Chain of Beta-lactamase (Bacillus licheniformis, UniProt P00808) (P00808 whole entry): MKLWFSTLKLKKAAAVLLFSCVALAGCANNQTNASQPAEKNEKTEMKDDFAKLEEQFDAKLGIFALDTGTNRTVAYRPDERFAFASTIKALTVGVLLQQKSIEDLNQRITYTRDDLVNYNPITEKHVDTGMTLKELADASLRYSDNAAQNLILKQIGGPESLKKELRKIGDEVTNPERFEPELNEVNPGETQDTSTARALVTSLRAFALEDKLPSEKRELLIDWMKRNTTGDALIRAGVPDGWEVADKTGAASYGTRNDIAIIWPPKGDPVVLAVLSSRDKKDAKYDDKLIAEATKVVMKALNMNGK
Chain of Penicillin-binding protein 4 (P72355 whole entry): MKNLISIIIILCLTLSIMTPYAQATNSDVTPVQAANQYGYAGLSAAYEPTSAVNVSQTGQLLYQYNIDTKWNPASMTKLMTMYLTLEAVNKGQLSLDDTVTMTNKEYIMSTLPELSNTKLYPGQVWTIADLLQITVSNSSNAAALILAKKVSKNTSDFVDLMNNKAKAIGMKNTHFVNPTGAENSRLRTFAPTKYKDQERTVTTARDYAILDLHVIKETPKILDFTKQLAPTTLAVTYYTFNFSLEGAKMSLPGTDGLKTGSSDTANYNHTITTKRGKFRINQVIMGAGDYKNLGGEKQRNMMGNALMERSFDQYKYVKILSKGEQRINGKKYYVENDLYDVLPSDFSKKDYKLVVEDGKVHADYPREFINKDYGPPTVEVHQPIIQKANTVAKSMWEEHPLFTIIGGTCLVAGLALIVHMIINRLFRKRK
Chain of Peptidoglycan D,D-transpeptidase MrdA (P0AD65 whole entry): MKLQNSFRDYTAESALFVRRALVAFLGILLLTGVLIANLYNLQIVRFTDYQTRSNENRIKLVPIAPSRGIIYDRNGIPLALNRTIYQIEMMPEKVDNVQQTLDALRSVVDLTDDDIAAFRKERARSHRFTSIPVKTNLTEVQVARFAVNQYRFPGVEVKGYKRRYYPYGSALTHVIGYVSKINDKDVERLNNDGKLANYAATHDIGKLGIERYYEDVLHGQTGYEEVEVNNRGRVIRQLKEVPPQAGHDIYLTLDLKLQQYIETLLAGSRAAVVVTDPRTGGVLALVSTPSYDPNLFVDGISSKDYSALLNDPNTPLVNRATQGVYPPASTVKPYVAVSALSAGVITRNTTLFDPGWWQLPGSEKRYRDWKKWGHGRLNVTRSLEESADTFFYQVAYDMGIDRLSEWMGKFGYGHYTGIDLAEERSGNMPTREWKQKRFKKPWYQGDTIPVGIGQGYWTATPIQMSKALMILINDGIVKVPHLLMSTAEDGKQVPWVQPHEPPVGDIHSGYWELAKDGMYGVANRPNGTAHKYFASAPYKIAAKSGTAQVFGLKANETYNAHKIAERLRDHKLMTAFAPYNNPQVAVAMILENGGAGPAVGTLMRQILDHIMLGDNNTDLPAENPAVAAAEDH

Row | SMILES | IC50 (Bacillus licheniformis) | MIC (Citrobacter freundii [1]) | MIC (Enterobacter cloacae [2]) | MIC (Pseudomonas aeruginosa [3]) | IC50 [4] | MIC [5] | MIC [6] | IC50 [7] | IC50 (Beta-lactamase [8]) | IC50 (Beta-lactamase [9]) | IC50 (Beta-lactamase [10]) | IC50 (Beta-lactamase [11]) | MIC (Enterobacter cloacae [12]) | IC50 [14] | MIC (Pseudomonas aeruginosa [17]) | IC50 [18] | IC50 [19] | other results
1 | C[C@]1(/C=C\Cl)[C@H](C(=O)[O-])N2C(=O)C[C@H]2S1(=O)=O.[Na+] | 6.6 µM | 4 µg/mL | 4 µg/mL | 4 µg/mL | 0.06 µM | 0.25 µg/mL | 1 µg/mL | 5.6 µM | – | – | – | – | – | – | – | – | – | –
2 | C[C@]1(/C=C/C[n+]2ccccc2)[C@H](C(=O)O)N2C(=O)C[C@H]2S1(=O)=O | – | – | – | – | – | – | – | – | 330 µM | 1.8 µM | 75 µM | 16 µM | 8 µg/mL | > 10000 µM | > 16 µg/mL | 3.6 µM | 0.14 µM | IC50 [13]: 15 µM; IC50 [15]: 297 µM; IC50 [16]: 15 µM; MIC [20]: 0.25 µg/mL; MIC [21]: 0.5 µg/mL
3 | C[C@]1(C=CC(N)=O)[C@H](C(=O)O)N2C(=O)C[C@H]2S1(=O)=O | 6 µM | – | 8 µg/mL | 16 µg/mL | 0.054 µM | < 0.25 µg/mL | 0.5 µg/mL | 13 µM | – | – | – | – | – | – | – | – | – | NA (Citrobacter freundii [22]): inactive
4 | C[C@]1(/C=C\c2ccccn2)[C@H](C(=O)[O-])N2C(=O)C[C@H]2S1(=O)=O.[Na+] | – | 8 µg/mL | 32 µg/mL | > 16 µg/mL | – | – | – | – | 46 µM | 2.3 µM | 15 µM | 1 µM | – | > 10000 µM | – | 19 µM | 0.092 µM | IC50 [13]: 15 µM; IC50 [23]: 4.5 µM; IC50 [16]: 15 µM; MIC (Escherichia coli [24]): 1 µg/mL; MIC (Escherichia coli [25]): 4 µg/mL
5 | C[C@]1(/C=C/COC(N)=O)[C@H](C(=O)O)N2C(=O)C[C@H]2S1(=O)=O | 6.5 µM | 4 µg/mL | – | 8 µg/mL | 0.76 µM | 1 µg/mL | 4 µg/mL | 9.1 µM | – | – | – | – | – | – | – | – | – | MIC (Enterobacter cloacae [26]): 8 µg/mL
6 | CC(=O)/C=C\[C@@]1(C)[C@H](C(=O)O)N2C(=O)C[C@H]2S1(=O)=O | 3.9 µM | – | – | – | 0.42 µM | – | – | 10 µM | – | – | – | – | 2 µg/mL | – | 32 µg/mL | – | – | MIC (Citrobacter freundii [27]): 1 µg/mL; MIC [28]: 0.25 µg/mL; MIC [29]: 2 µg/mL
7 | C[C@]1(/C=C\c2cncs2)[C@H](C(=O)[O-])N2C(=O)C[C@H]2S1(=O)=O.[Na+] | – | 16 µg/mL | 16 µg/mL | > 16 µg/mL | – | – | – | – | 2.7 µM | 0.54 µM | 8.9 µM | 0.41 µM | – | > 10000 µM | – | 13 µM | 0.054 µM | IC50 [23]: 4.8 µM; MIC (Escherichia coli [24]): 0.5 µg/mL; MIC (Escherichia coli [25]): 4 µg/mL
8 | CCOC(=O)/C=C\[C@@]1(C)[C@H](C(=O)O)N2C(=O)C[C@H]2S1(=O)=O | – | – | – | – | – | – | – | – | 61 µM | 2.9 µM | 15 µM | – | 8 µg/mL | – | > 16 µg/mL | 14 µM | 0.46 µM | MIC (Citrobacter freundii [30]): 4 µg/mL; MIC [20]: < 0.25 µg/mL; MIC [31]: Not Active

— ChEMBL document CHEMBL1129642, “Design, synthesis, and evaluation of 2 beta-alkenyl penam sulfone acids as inhibitors of beta-lactamases” (J Med Chem, 1996)
